From ChEMBL document CHEMBL3259614, “Design, synthesis, and structure-activity relationship studies of novel fused heterocycles-linked triazoles with good activity and water solubility” (J Med Chem, 2014)
Converted amounts (≈) assume the structure as drawn.

How the values were obtained:
Assay type in all cases: functional
Candida albicans [1] = assay: Antimicrobial activity against Candida albicans Y0109 after 24 hrs by serial dilution method; details: Y0109, 24 h
Procedure, shortened: (§1)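 Broth serial dilution MIC in 96-well plates following NCCLS/CLSI methods. Compounds were dissolved in DMSO and serially diluted in growth medium, with incubation at 35 °C. […] C. parapsilosis 22019 served as the quality-control strain in each assay.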

Candida parapsilosis = assay: Antimicrobial activity against Candida parapsilosis 22019 after 24 hrs by serial dilution method; details: Lodderomyces parapsilosis, 22019, 24 h; procedure, shortened: as §1
Candida albicans [2] = assay: Antimicrobial activity against Candida albicans SC5314 after 24 hrs by serial dilution method; details: SC5314, 24 h; procedure, shortened: as §1
Nakaseomyces glabratus = assay: Antimicrobial activity against Candida glabrata 537 after 24 hrs by serial dilution method; details: Nakaseomyces glabratus, 537, 24 h; procedure, shortened: as §1
Cryptococcus neoformans = assay: Antimicrobial activity against Cryptococcus neoformans 32609 after 72 hrs by serial dilution method; details: Cryptococcus neoformans, 32609, 72 h; procedure, shortened: as §1
Aspergillus fumigatus = assay: Antimicrobial activity against Aspergillus fumigatus 7544 after 48 hrs by serial dilution method; details: Aspergillus fumigatus, 7544, 48 h; procedure, shortened: as §1

| Compound | MIC (Candida albicans [1]) | MIC (Candida parapsilosis) | MIC (Candida albicans [2]) | MIC (Nakaseomyces glabratus) | MIC (Cryptococcus neoformans) | MIC (Aspergillus fumigatus) |
| --- | --- | --- | --- | --- | --- | --- |
| C[C@@H](N1CCc2sc(-c3ccccc3)cc2C1)[C@](O)(Cn1cncn1)c1ccc(F)cc1F | 8 µg/mL (≈ 17.1 µM) | 8 µg/mL (≈ 17.1 µM) | 1 µg/mL (≈ 2.14 µM) | 4 µg/mL (≈ 8.57 µM) | 2 µg/mL (≈ 4.29 µM) | 32 µg/mL (≈ 68.6 µM) |
| C[C@@H](N1CCn2nc(-c3ccc(F)cc3F)nc2C1)[C@](O)(Cn1cncn1)c1ccc(F)cc1F | 0.125 µg/mL (≈ 0.256 µM) | 0.25 µg/mL (≈ 0.513 µM) | 0.125 µg/mL (≈ 0.256 µM) | 0.5 µg/mL (≈ 1.03 µM) | 0.5 µg/mL (≈ 1.03 µM) | > 64 µg/mL |
| C[C@@H](N1CCn2nnc(Cl)c2C1)[C@](O)(Cn1cncn1)c1ccc(F)cc1F | 0.0625 µg/mL (≈ 0.153 µM) | 0.125 µg/mL (≈ 0.305 µM) | ≤ 0.0312 µg/mL | 0.25 µg/mL (≈ 0.61 µM) | ≤ 0.0625 µg/mL | 8 µg/mL (≈ 19.5 µM) |
| CC(C)c1cccc(-c2nc3n(n2)CCN([C@H](C)[C@](O)(Cn2cncn2)c2ccc(F)cc2F)C3)c1 | 4 µg/mL (≈ 8.1 µM) | 4 µg/mL (≈ 8.1 µM) | 0.25 µg/mL (≈ 0.507 µM) | 4 µg/mL (≈ 8.1 µM) | 8 µg/mL (≈ 16.2 µM) | 16 µg/mL (≈ 32.4 µM) |
| C[C@@H](N1CCc2nc(-c3cccs3)sc2C1)[C@](O)(Cn1cncn1)c1ccc(F)cc1F | 0.25 µg/mL (≈ 0.528 µM) | 1 µg/mL (≈ 2.11 µM) | 0.25 µg/mL (≈ 0.528 µM) | 0.5 µg/mL (≈ 1.06 µM) | 0.5 µg/mL (≈ 1.06 µM) | 8 µg/mL (≈ 16.9 µM) |
| C[C@@H](N1CCc2nc(-c3cccc(C#N)c3)sc2C1)[C@](O)(Cn1cncn1)c1ccc(F)cc1F | 0.125 µg/mL (≈ 0.254 µM) | 2 µg/mL (≈ 4.06 µM) | 0.125 µg/mL (≈ 0.254 µM) | 2 µg/mL (≈ 4.06 µM) | 1 µg/mL (≈ 2.03 µM) | 16 µg/mL (≈ 32.5 µM) |
| COc1ccc(-c2nc3n(n2)CCN([C@H](C)[C@](O)(Cn2cncn2)c2ccc(F)cc2F)C3)cn1 | 0.125 µg/mL (≈ 0.259 µM) | 0.125 µg/mL (≈ 0.259 µM) | 0.0625 µg/mL (≈ 0.13 µM) | 0.5 µg/mL (≈ 1.04 µM) | 0.25 µg/mL (≈ 0.518 µM) | 32 µg/mL (≈ 66.3 µM) |
| COc1ccc(-c2nc3c(s2)CN([C@H](C)[C@](O)(Cn2cncn2)c2ccc(F)cc2F)CC3)cn1 | 0.25 µg/mL (≈ 0.501 µM) | 0.5 µg/mL (≈ 1 µM) | 0.25 µg/mL (≈ 0.501 µM) | 0.5 µg/mL (≈ 1 µM) | 0.25 µg/mL (≈ 0.501 µM) | 16 µg/mL (≈ 32.1 µM) |
| C[C@@H](N1CCn2nncc2C1)[C@](O)(Cn1cncn1)c1ccc(F)cc1F | 0.125 µg/mL (≈ 0.333 µM) | 0.25 µg/mL (≈ 0.666 µM) | 0.0625 µg/mL (≈ 0.166 µM) | 0.5 µg/mL (≈ 1.33 µM) | 0.25 µg/mL (≈ 0.666 µM) | 16 µg/mL (≈ 42.6 µM) |
| C[C@@H](N1CCn2nc(-c3ccco3)nc2C1)[C@](O)(Cn1cncn1)c1ccc(F)cc1F | 0.125 µg/mL (≈ 0.283 µM) | 0.25 µg/mL (≈ 0.566 µM) | 0.125 µg/mL (≈ 0.283 µM) | 0.25 µg/mL (≈ 0.566 µM) | 0.25 µg/mL (≈ 0.566 µM) | 16 µg/mL (≈ 36.2 µM) |
| C[C@@H](N1CCn2cc(-c3ccc(F)cc3F)nc2C1)[C@](O)(Cn1cncn1)c1ccc(F)cc1F | 0.125 µg/mL (≈ 0.257 µM) | 0.125 µg/mL (≈ 0.257 µM) | 0.125 µg/mL (≈ 0.257 µM) | 0.125 µg/mL (≈ 0.257 µM) | 0.125 µg/mL (≈ 0.257 µM) | 32 µg/mL (≈ 65.8 µM) |
| C[C@@H](N1CCn2nc(-c3cncc(F)c3)nc2C1)[C@](O)(Cn1cncn1)c1ccc(F)cc1F | 0.125 µg/mL (≈ 0.266 µM) | 0.125 µg/mL (≈ 0.266 µM) | 0.125 µg/mL (≈ 0.266 µM) | 1 µg/mL (≈ 2.13 µM) | 0.125 µg/mL (≈ 0.266 µM) | 32 µg/mL (≈ 68 µM) |
| C[C@@H](N1CCn2cc(-c3ccc(F)cc3)nc2C1)[C@](O)(Cn1cncn1)c1ccc(F)cc1F | 0.125 µg/mL (≈ 0.267 µM) | 0.125 µg/mL (≈ 0.267 µM) | 0.125 µg/mL (≈ 0.267 µM) | 0.125 µg/mL (≈ 0.267 µM) | 0.125 µg/mL (≈ 0.267 µM) | 32 µg/mL (≈ 68.3 µM) |

Further lines, results first:

| MIC (Candida albicans [1]) | MIC (Candida parapsilosis) | MIC (Candida albicans [2]) | MIC (Nakaseomyces glabratus) | MIC (Cryptococcus neoformans) | MIC (Aspergillus fumigatus) | Compound |
| --- | --- | --- | --- | --- | --- | --- |
| 2 µg/mL (≈ 3.73 µM) | 2 µg/mL (≈ 3.73 µM) | 1 µg/mL (≈ 1.87 µM) | 1 µg/mL (≈ 1.87 µM) | 2 µg/mL (≈ 3.73 µM) | 32 µg/mL (≈ 59.8 µM) | C[C@@H](N1CCc2nc(-c3ccc(C(F)(F)F)cc3)sc2C1)[C@](O)(Cn1cncn1)c1ccc(F)cc1F |
| 8 µg/mL (≈ 15 µM) | 16 µg/mL (≈ 29.9 µM) | 4 µg/mL (≈ 7.48 µM) | 16 µg/mL (≈ 29.9 µM) | 8 µg/mL (≈ 15 µM) | 32 µg/mL (≈ 59.9 µM) | C[C@@H](N1CCc2sc(-c3ccc(C(F)(F)F)cc3)cc2C1)[C@](O)(Cn1cncn1)c1ccc(F)cc1F |
| 0.0312 µg/mL (≈ 0.0667 µM) | 0.125 µg/mL (≈ 0.267 µM) | 0.0312 µg/mL (≈ 0.0667 µM) | 0.125 µg/mL (≈ 0.267 µM) | 0.125 µg/mL (≈ 0.267 µM) | 4 µg/mL (≈ 8.54 µM) | C[C@@H](N1CCc2nc(-c3ccncc3)sc2C1)[C@](O)(Cn1cncn1)c1ccc(F)cc1F |
| 2 µg/mL (≈ 3.66 µM) | 2 µg/mL (≈ 3.66 µM) | 2 µg/mL (≈ 3.66 µM) | 8 µg/mL (≈ 14.6 µM) | 4 µg/mL (≈ 7.32 µM) | 32 µg/mL (≈ 58.6 µM) | C[C@@H](N1CCc2nc(-c3cccc(Br)c3)sc2C1)[C@](O)(Cn1cncn1)c1ccc(F)cc1F |
| 2 µg/mL (≈ 4.12 µM) | 2 µg/mL (≈ 4.12 µM) | 2 µg/mL (≈ 4.12 µM) | 8 µg/mL (≈ 16.5 µM) | 2 µg/mL (≈ 4.12 µM) | 32 µg/mL (≈ 65.9 µM) | C[C@@H](N1CCc2nc(-c3cccc(F)c3)sc2C1)[C@](O)(Cn1cncn1)c1ccc(F)cc1F |
| 1 µg/mL (≈ 2.06 µM) | 2 µg/mL (≈ 4.12 µM) | 1 µg/mL (≈ 2.06 µM) | 4 µg/mL (≈ 8.24 µM) | 1 µg/mL (≈ 2.06 µM) | 16 µg/mL (≈ 33 µM) | C[C@@H](N1CCc2nc(-c3ccc(F)cc3)sc2C1)[C@](O)(Cn1cncn1)c1ccc(F)cc1F |
| 0.125 µg/mL (≈ 0.257 µM) | 0.25 µg/mL (≈ 0.514 µM) | 0.0625 µg/mL (≈ 0.128 µM) | 0.125 µg/mL (≈ 0.257 µM) | 0.125 µg/mL (≈ 0.257 µM) | 8 µg/mL (≈ 16.4 µM) | C[C@@H](N1CCc2nc(-c3ccc(F)nc3)sc2C1)[C@](O)(Cn1cncn1)c1ccc(F)cc1F |
